Here are results for seven compounds from ChEMBL document CHEMBL3585269, “Simple structural modifications confer cytotoxicity to allobetulin” (Bioorg Med Chem, 2015).

A short description of test [1]: Cytotoxicity against mouse NIH/3T3 cells by SRB assay. The test is classed as cell-based. Conditions: NIH3T3. (The SRB assay estimates cell density from bound dye.)
Test [2] in a line: Cytotoxicity against human 518A2 cells by SRB assay. The test is classed as functional, cell-based. Conditions: Homo sapiens, 518A2; read-out: EC50. In short, it runs like this:
(§1)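 Photometric sulforhodamine B (SRB) read-out after 96 h of compound treatment. EC50 values are averaged from three independent experiments, each run in triplicate, and reported with a 95% confidence interval. The assay has an upper cut-off.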

For another test, the system named is HT-29. Briefly: Cytotoxicity against human HT-29 cells by SRB assay. The test is classed as functional, cell-based. Particulars: Homo sapiens, HT-29; read-out: EC50. The method in brief:
as §1

A further test has as its system MCF7. Briefly: Cytotoxicity against human MCF7 cells by SRB assay. The test is classed as functional, cell-based. Particulars: Homo sapiens, MCF7; read-out: EC50. The method in brief: as §1
In a further test the test system is A549. As to the kind of experiment: Cytotoxicity against human A549 cells by SRB assay. The test is classed as functional, cell-based. Conditions: Homo sapiens, A549; read-out: EC50. The method in brief: as §1
The next test has as its system 8505C. Briefly: Cytotoxicity against human 8505C cells by SRB assay. The test is classed as functional, cell-based. Particulars: Homo sapiens, 8505C; read-out: EC50. The method in brief: as §1
For a further test, the system named is A2780. Briefly: Cytotoxicity against human A2780 cells by SRB assay. Particulars: Homo sapiens, A2780; read-out: EC50. The test is classed as functional, cell-based. In short, it runs like this:
as §1

In general, EC50 refers to the concentration giving half of the maximal effect. Regarding `CCOC(=O)C[C@]1(C)[C@H]2CC[C@@H]3[C@H]4[C@H]5OC[C@@]4(CCC5(C)C)CC[C@@]3(C)[C@]2(C)CC[C@H]1C(C)(C)C(=O)OCC`, the EC50 in test [1] is 25 µM; in test [2], 26.1 µM; in the test with HT-29 it was 17.6 µM; in the test with MCF7, 26.1 µM; in the test with A549 it was 5.9 µM; with 8505C it was 24.6 µM. Besides, in the test with A2780, the EC50 turned out to be 18.9 µM.
Turning to `CC1(C)CC[C@]23CC[C@]4(C)[C@H](CC[C@@H]5[C@@]6(C)CC[C@@H](N)C(C)(C)[C@@H]6CC[C@]54C)[C@H]2[C@H]1OC3`, the EC50 is 15.9 µM in test [1]; 10.2 µM in test [2]; 6.8 µM with HT-29; 15.2 µM with MCF7; 12.6 µM in the test with A549; 15.5 µM in the test on 8505C. Further, the EC50 in the test with A2780 was 12.9 µM.
On to `CC1(C)CC[C@]23CC[C@]4(C)[C@H](CC[C@@H]5[C@@]6(C)CC[C@H](N)C(C)(C)[C@@H]6CC[C@]54C)[C@H]2[C@H]1OC3`, for which the EC50 in test [1] worked out at 7.3 µM; in test [2], 5.4 µM; with HT-29, 6.2 µM; in the test with MCF7, 10.4 µM; in the test with A549, 7.3 µM; in the test on 8505C it was 7.8 µM. For the same compound, the EC50 in the test on A2780 is 6.6 µM.
For `C=C(C)[C@@H]1CC[C@]2(C)[C@H](CC[C@@H]3[C@H]4[C@H]5OC[C@@]4(CCC5(C)C)CC[C@]32C)[C@@]1(C)CCC(=O)OC`, the EC50 (in test [2]; in the test on HT-29; with MCF7; in the test with A549; with 8505C; in the test with A2780) was > 30 µM throughout.
Regarding `C=C(C)[C@@H]1CC[C@]2(C)[C@H](CC[C@@H]3[C@H]4[C@H]5OC[C@@]4(CCC5(C)C)CC[C@]32C)[C@@]1(C)CCC(=O)OCCC`, the EC50 (in test [2]; in the test with HT-29; with MCF7; with A549; in the test on 8505C; with A2780) was > 30 µM throughout.
Turning to `CC1(C)CC[C@]23CC[C@]4(C)[C@H](CC[C@@H]5[C@@]6(C)CCC(=O)OC(C)(C)[C@@H]6CC[C@]54C)[C@H]2[C@H]1OC3`, the EC50 (in test [2]; in the test on HT-29; in the test on MCF7; with A549; in the test on 8505C; in the test on A2780) was > 30 µM each time.
As to `C=C(C)[C@@H]1CC[C@]2(C)[C@H](CC[C@@H]3[C@H]4[C@H]5OC[C@@]4(CCC5(C)C)CC[C@]32C)[C@@]1(C)CCC#N`, the concentration for a half-maximal effect (EC50) in test [2] is 25.7 µM; in the test on HT-29 it was > 30 µM; with MCF7, > 30 µM; in the test with A549 it was 21.5 µM; with 8505C, > 30 µM; in the test with A2780, > 30 µM.
